Test results published in ChEMBL document CHEMBL4020787, “Lodopyridones B and C from a marine sediment-derived bacterium Saccharomonospora sp” (Bioorg Med Chem Lett, 2017).
Activity calls are given as the source filed them. The calls are words filed in the database; no cut-off is given here.

Key:
[1] = molecular target: Beta-secretase 1 (Homo sapiens) (UniProt P56817); assay: Inhibition of BACE1 (unknown origin) at <100 nM using Rh-EVNLDAEFK-Quencher as substrate after 60 mins by fluorescence spectroscopy
Procedure, shortened: (§1)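 Enzyme tested across a concentration series, with isoliquiritigenin as the reference drug. Activity is reported as percent inhibition.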

[2] = molecular target: Beta-secretase 1 (Homo sapiens) (UniProt P56817); assay: Inhibition of BACE1 (unknown origin) at 100 uM using Rh-EVNLDAEFK-Quencher as substrate after 60 mins by fluorescence spectroscopy relative to control; procedure, shortened: as §1
[3] = molecular target: Beta-secretase 1 (Homo sapiens) (UniProt P56817); assay: Inhibition of BACE1 (unknown origin) at 1 to 100 uM using Rh-EVNLDAEFK-Quencher as substrate after 60 mins by fluorescence spectroscopy; procedure, shortened: as §1
[4] = molecular target: Beta-secretase 1 (Homo sapiens) (UniProt P56817); assay: Inhibition of BACE1 in human SH-SY5Y cells assessed as decrease in amyloid beta (1 to 42) production after 24 hrs by ELISA relative to control; format: cell-based
Procedure, shortened: (§2)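 SH-SY5Y cells were exposed to the compound, and released Aβ40 and Aβ42 were quantified separately as percent of untreated control. Isoliquiritigenin was run in parallel as the reference drug.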

[5] = molecular target: Beta-secretase 1 (Homo sapiens) (UniProt P56817); assay: Inhibition of BACE1 in human SH-SY5Y cells assessed as decrease in amyloid beta (1 to 40) production after 24 hrs by ELISA relative to control; format: cell-based; procedure, shortened: as §2
[6] = molecular target: Beta-secretase 1 (Homo sapiens) (UniProt P56817); assay: Inhibition of BACE1 in human SH-SY5Y cells assessed as decrease in amyloid beta (1 to 42) production at 1000 uM after 24 hrs by ELISA relative to control; format: cell-based; procedure, shortened: as §2
[7] = molecular target: Beta-secretase 1 (Homo sapiens) (UniProt P56817); assay: Inhibition of BACE1 in human SH-SY5Y cells assessed as decrease in amyloid beta (1 to 40) production at 1000 uM after 24 hrs by ELISA relative to control; format: cell-based; procedure, shortened: as §2

Beta-secretase 1 (Homo sapiens), sequence (P56817 whole entry): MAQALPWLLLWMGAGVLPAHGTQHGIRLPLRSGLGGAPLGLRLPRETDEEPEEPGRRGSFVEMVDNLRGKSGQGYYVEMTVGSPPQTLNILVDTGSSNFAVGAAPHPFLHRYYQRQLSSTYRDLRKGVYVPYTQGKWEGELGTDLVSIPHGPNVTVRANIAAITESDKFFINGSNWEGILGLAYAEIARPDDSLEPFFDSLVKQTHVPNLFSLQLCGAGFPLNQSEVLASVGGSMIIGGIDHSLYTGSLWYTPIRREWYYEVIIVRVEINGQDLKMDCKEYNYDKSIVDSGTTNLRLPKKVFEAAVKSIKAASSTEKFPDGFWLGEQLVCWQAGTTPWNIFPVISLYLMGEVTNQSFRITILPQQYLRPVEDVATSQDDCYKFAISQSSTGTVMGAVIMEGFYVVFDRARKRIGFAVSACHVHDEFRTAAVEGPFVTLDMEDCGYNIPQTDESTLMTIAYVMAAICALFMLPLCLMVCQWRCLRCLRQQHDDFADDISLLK

SMILES	inhibition [1]	inhibition [2] [%]	inhibition [3]	inhibition [4]	inhibition [5]	inhibition [6] [%]	inhibition [7] [%]
COc1c(-c2csc(-c3ccc4cc(Cl)ccc4n3)n2)n(C)c(C(=O)NCCO)c([S+](C)[O-])c1=O (stereo not drawn)	inactive	51	Dose-dependent effect	–	–	–	–
COc1c(-c2csc(-c3ccc4cc(Cl)ccc4n3)n2)n(C)c(C(=O)NCCOC(C)=O)c(SC)c1=O	inactive	60	Dose-dependent effect	Dose-dependent effect	Dose-dependent effect	49	41
COc1c(-c2csc(-c3ccc4cc(Cl)ccc4n3)n2)n(C)c(C(=O)NCCO)c(SC)c1=O	inactive	42	Dose-dependent effect	–	–	–	–
